The source made the active and inactive calls. The calls are words filed in the database; no cut-off is given here.
What was measured:
[1] = Selectivity index, ratio of IC50 for HEK293 cells to IC50 for antiplasmodial activity against ring stage chloroquine-sensitive Plasmodium falciparum 3D7; assay type: toxicity, cell-based; conditions: human, read-out: Ratio IC50
Procedure, shortened: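 SI is HEK293 IC50 divided by P. falciparum 3D7 IC50. Parasites were sorbitol-synchronized twice, and rings were exposed 72 h at 37 °C (90% N2, 5% CO2, 5% O2), then DAPI-stained and imaged confocally. […] Where no accurate HEK293 IC50 was obtained, a relative IC50 or the top concentration was used and SI reported as a bound.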

[2] = Cytotoxicity against HEK293 cells assessed as cell growth inhibition measured after 72 hrs by resazurin dye based fluorescence assay relative to IC50; assay type: toxicity; conditions: human
Procedure, shortened: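 HEK293 cells grown in DMEM with 10% FBS and exposed to compound for 72 h at 37 °C, 5% CO2. Medium was then replaced with 44 μM resazurin, incubated 5–6 h more, and fluorescence read at 530/595 nm. Top concentration 80 μM. Curves were duplicate, 11-point dose response.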

DNA [3] = assay: Binding affinity to 5'-CGCATATATGCG-3' DNA (unknown origin) assessed as bound as monomer [DS + 1 M] in charge states 5- at 100 uM by native mass spectrometry; assay type: nucleic-acid assay
Procedure, shortened: (§1)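 Final sample: 9 μM DNA, 100 μM KCl, 100 μM S-MGB, 1% DMSO in 150 mM ammonium acetate pH 7. DNA with 1% DMSO and no ligand served as control. Sprayed in negative mode at 1.0–1.2 kV. Free, monomer- and dimer-bound DS species were read by charge state.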

DNA [4] = assay: Binding affinity to 5'-CGCATATATGCG-3' DNA (unknown origin) assessed as bound as dimer [DS + 2 M] in charge states 5- and 4- at 100 uM by native mass spectrometry; assay type: nucleic-acid assay; procedure, shortened: as §1
[5] = Selectivity ratio of IC50 for antiplasmodial activity against ring stage chloroquine-resistant Plasmodium falciparum Dd2 to IC50 for antiplasmodial activity against ring stage chloroquine-sensitive Plasmodium falciparum 3D7; assay type: functional
Procedure, shortened: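 Ring-stage P. falciparum Dd2 and 3D7, twice sorbitol-synchronised, in RPMI-1640 with 25 mM HEPES, 5% human AB serum, Albumax II, hypoxanthine. Exposed 72 h at 37 °C (90% N2/5% CO2/5% O2), 11-point dose response. DAPI stain, confocal imaging, % inhibition against in-plate controls, four-parameter IC50. Two independent duplicate runs. Ratio is Dd2 IC50/3D7 IC50.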

DNA [6] = assay: Binding affinity to 5'-CGCATATATGCG-3' DNA (unknown origin) assessed as appearance of small m/z peak corresponding to free ds DNA oligo at 100 uM by native mass spectrometry; assay type: nucleic-acid assay; procedure, shortened: as §1

SMILES	IC50 at 72 h [2] [µM]	also measured
Cn1cc(NC(=O)c2cc(NC(=O)c3ccc(/C=C/c4ccncc4)cc3)cn2C)cc1C(=O)NCCC(=N)N	40	selectivity ratio [1]: > 613; Activity (DNA [3]): inactive; Activity (DNA [4]): Active
Cn1cc(NC(=O)c2cc(NC(=O)c3ccc(/C=C/c4ccc(F)cc4)cc3)cn2C)cc1C(=O)NCCC(=N)N	40	–
Cn1cc(NC(=O)c2cc(NC(=O)c3ccc(NC(=O)c4ccc(F)cc4)cc3)cn2C)cc1C(=O)NCCC(=N)N	35	–
Cn1cc(NC(=O)c2cc(NC(=O)c3ccc(/C=C/c4ccc5nsnc5c4)cc3)cn2C)cc1C(=O)NCCN1CCOCC1	11	–
COc1cccc(/C=C/c2ccc(C(=O)Nc3cc(C(=O)Nc4cc(C(=O)NCCC(=N)N)n(C)c4)n(C)c3)cn2)c1	45	selectivity ratio [1]: > 336; Activity (DNA [3]): inactive; Activity (DNA [4]): Active
Cn1cc(NC(=O)c2cc(NC(=O)c3ccc(NC(=O)c4cccc(F)c4)cc3)cn2C)cc1C(=O)NCCC(=N)N	40	–
COc1cccc(/C=C/c2ccc(C(=O)Nc3cc(C(=O)Nc4cc(C(=O)NCCN(C)C)n(C)c4)n(C)c3)cc2)c1	20	–
COc1cccc(/C=C/c2ccc(C(=O)Nc3cc(C(=O)Nc4cc(C(=O)NCCCN(C)C)n(C)c4)n(C)c3)cc2)c1	35	selectivity ratio [1]: > 195
CC(C)CCn1cc(NC(=O)c2cc(NC(=O)c3cc(NC(=N)c4cc5ccccc5cn4)cn3C)cn2C)cc1C(=O)NCCCN(C)C	40	–
CC(C)CCc1sc(NC(=O)c2cc(NC(=O)c3cc(NC(=O)c4cccc(F)c4)cn3C)cn2C)nc1C(=O)NCCCN(C)C	40	–
Cn1cc(NC(=O)c2cc(NC(=O)c3ccc(/C=C/c4ccc(C(F)(F)F)cc4)cc3)cn2C)cc1C(=O)NCCN1CCOCC1	40	–
CCc1nc(N)nc(N)c1-c1ccc(Cl)cc1 [PYRIMETHAMINE]	–	Ratio IC50 [5]: >29740
COc1ccc(/C=C/c2ccc(C(=O)Nc3cc(C(=O)Nc4cc(C(=O)NCCC(=N)N)n(C)c4)n(C)c3)cc2)cc1.O=C(O)C(F)(F)F	40	Ratio IC50 [5]: 1.4
Cn1cc(NC(=O)c2cc(NC(=O)c3ccc(/C=C/C(=O)Nc4ccccc4O)cc3)cn2C)cc1C(=O)NCCC(=N)N	40	–
CN(C)CCCNC(=O)c1cc(NC(=O)c2cc(NC(=O)c3cc(NC(=N)c4cc5ccccc5cn4)cn3C)cn2C)cn1C	21	–
Cn1cc(NC(=O)c2cc(NC(=O)c3ccc(/C=C/c4cccc(F)c4)cc3)cn2C)cc1C(=O)NCCC(=N)N	40	–
Cn1cc(NC(=O)c2cc(NC(=O)c3ccc(/C=C/c4ccc5ccccc5c4)cc3)cn2C)cc1C(=O)NCCC(=N)N	80	Activity (DNA [6]): Active; selectivity ratio [1]: > 265; Activity (DNA [3]): Active; Activity (DNA [4]): Active

— ChEMBL document CHEMBL6114936, “S-MGBs bearing amidine tail groups are potent, selective antiplasmodial agents” (RSC Med Chem, 2025)
